Reference: ChEMBL document CHEMBL2203109, “3-Phenyl substituted 6,7-dimethoxyisoquinoline derivatives as FtsZ-targeting antibacterial agents” (Bioorg Med Chem, 2012)
In brackets after ≈: the same amount, converted by molar mass. Activity calls are given as the source filed them. The rule behind the calls is not given here.

What was measured:
[1] = system: HEK293; assay: Cytotoxicity against human HEK293 cells at 10 uM after 4 days by MTT assay; assay type: cell-based; conditions: hek293, 96 h
Method in brief: (§1)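 MTT assay. HEK293 or MDCK cells kept at 37 °C, 5% CO2 in DMEM, seeded at 1500 cells per well. Continuous 4-day exposure to varying drug concentrations in triplicate wells, with a drug-free control. MTT read at end of day 4; IC50 determined.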

[2] = system: Enterococcus faecalis; assay: Antibacterial activity against log-phase vancomycin-resistant Enterococcus faecalis ATCC 51575 assessed as growth inhibition after 24 hrs by broth microdilution method; assay type: functional; conditions: ATCC 51575, 24 h
Method in brief: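 CLSI broth microdilution in brain–heart infusion broth; log-phase bacteria at 10^5 CFU/mL, two-fold serial dilutions 64 to 0.031 μg/mL; 24 h aerobic incubation at 37 °C; OD600 read-out; MIC taken as lowest concentration inhibiting growth ≥90%.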

[3] = system: Staphylococcus aureus; assay: Antibacterial activity against log-phase methicillin-sensitive Staphylococcus aureus 8325-4 assessed as growth inhibition after 24 hrs by broth microdilution method; assay type: functional; conditions: 8325-4, 24 h
Method in brief: (§2)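 CLSI broth microdilution. Log-phase bacteria at 10^5 CFU/mL with two-fold serial dilutions (64 to 0.031 μg/mL). S. aureus tested in cation-adjusted Mueller-Hinton broth; E. faecalis in brain–heart infusion broth. Aerobic incubation 24 h at 37 °C. OD600 read; MIC is the lowest concentration giving ≥90% growth inhibition.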

[4] = system: Staphylococcus aureus; assay: Antibacterial activity against log-phase methicillin-resistant Staphylococcus aureus ATCC 33591 assessed as growth inhibition after 24 hrs by broth microdilution method; assay type: functional; conditions: ATCC 33591, 24 h
Method in brief: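 CLSI broth microdilution; 10^5 CFU/mL log-phase bacteria in cation-adjusted Mueller-Hinton broth with 2% NaCl, two-fold serial dilutions from 64 to 0.031 μg/mL; aerobic incubation 24 h at 37 °C; growth read as OD600; MIC = lowest concentration giving ≥90% growth inhibition.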

[5] = system: Enterococcus faecalis; assay: Antibacterial activity against log-phase vancomycin-sensitive Enterococcus faecalis ATCC 19433 assessed as growth inhibition after 24 hrs by broth microdilution method; assay type: functional; conditions: ATCC 19433, 24 h; method in brief: as §2
[6] = target: Tubulin beta chain (Sus scrofa) (UniProt P02554); assay: Induction of pig MAP-rich beta-tubulin polymerization at 40 ug/ml measured for 60 mins by microtiter plate based light scattering assay
Sequence of Tubulin beta chain (Sus scrofa) (P02554 whole entry): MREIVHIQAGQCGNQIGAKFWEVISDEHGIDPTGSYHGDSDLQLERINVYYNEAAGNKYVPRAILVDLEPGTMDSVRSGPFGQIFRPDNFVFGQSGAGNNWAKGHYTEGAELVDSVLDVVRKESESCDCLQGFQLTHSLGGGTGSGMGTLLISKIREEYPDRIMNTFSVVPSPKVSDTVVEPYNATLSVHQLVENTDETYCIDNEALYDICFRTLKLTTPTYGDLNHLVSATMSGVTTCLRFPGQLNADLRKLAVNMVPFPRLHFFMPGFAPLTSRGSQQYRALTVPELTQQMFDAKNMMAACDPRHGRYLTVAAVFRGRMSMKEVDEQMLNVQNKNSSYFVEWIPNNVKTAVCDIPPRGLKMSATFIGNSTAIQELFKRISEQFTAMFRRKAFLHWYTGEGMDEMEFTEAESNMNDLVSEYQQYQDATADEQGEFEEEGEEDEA
Method in brief: (§3)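 Porcine tubulin (70% β-tubulin, 30% MAPs) at 2 mg/mL with 1 mM GTP and compound in 80 mM PIPES NaOH pH 7.0, 2 mM MgCl2, 1 mM EGTA. A340 followed continuously at 37 °C for 60 min.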

[7] = target: T1, Cell division protein FtsZ (Staphylococcus aureus) (UniProt P0A031); assay: Induction of Staphylococcus aureus FtsZ polymerization measured for 60 mins by microtiter plate-based light scattering assay
T1 sequence (whole entry): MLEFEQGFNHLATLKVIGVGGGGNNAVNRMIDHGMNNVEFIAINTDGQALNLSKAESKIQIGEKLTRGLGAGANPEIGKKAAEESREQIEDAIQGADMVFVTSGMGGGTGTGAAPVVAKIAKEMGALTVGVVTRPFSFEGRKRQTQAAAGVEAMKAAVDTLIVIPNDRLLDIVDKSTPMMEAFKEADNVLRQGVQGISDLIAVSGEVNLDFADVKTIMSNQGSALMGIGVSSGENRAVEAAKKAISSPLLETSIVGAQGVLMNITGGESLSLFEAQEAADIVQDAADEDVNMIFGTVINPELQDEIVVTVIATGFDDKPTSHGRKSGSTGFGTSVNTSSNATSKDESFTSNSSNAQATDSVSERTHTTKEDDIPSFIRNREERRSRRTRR
Method in brief: (§4)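 Turbidity assay. 10 μM SaFtsZ plus compound (0–40 μg/mL) in 50 mM Tris HCl pH 7.4, 50 mM KCl, 2 mM magnesium acetate, 5 mM CaCl2, pre-equilibrated 10 min at room temperature. Started by adding 1 mM GTP or FtsZ; A340 followed for 60 min at 25 °C. For polymer stability, 1 mM GDP added mid-run.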

[8] = target: T1, Cell division protein FtsZ (Staphylococcus aureus); assay: Induction of Staphylococcus aureus FtsZ polymerization at 40 ug/ml measured for 60 mins by microtiter plate-based light scattering assay; method in brief: as §4
[9] = target: T1, Cell division protein FtsZ (Staphylococcus aureus); assay: Residual Staphylococcus aureus GTPase activity assessed as inorganic phosphate release upon GTP hydrolysis at 40 ug/ml preincubated for 10 mins before substrate addition measured after 2 hrs by malachite green based colorimetric analysis
[10] = target: T1, Cell division protein FtsZ (Staphylococcus aureus); assay: Induction of Staphylococcus aureus FtsZ polymerization at 40 ug/ml measured for 60 mins by microtiter plate-based light scattering assay in presence of GTP
[11] = target: T2, Cell division protein FtsZ (Staphylococcus aureus, UniProt P0A031); assay: Binding affinity to Staphylococcus aureus FtsZ expressed in Escherichia coli cells assessed as dissociation constant by fluorescence spectroscopy
T2 sequence (P0A031 whole entry): T1 sequence (whole entry)
Method in brief: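 Recombinant SaFtsZ from E. coli titrated stepwise into compound (7 or 10 μM) in 50 mM Tris HCl pH 7.4, 50 mM KCl, 2 mM magnesium acetate. After 3 min equilibration per addition, emission scanned 510–370 nm and buffer-only titration background subtracted. Kd obtained by fitting intensity changes to a 1:1 binding model.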

[12] = target: T1, Cell division protein FtsZ (Staphylococcus aureus); assay: Induction of Staphylococcus aureus GTPase activity assessed as inorganic phosphate release upon GTP hydrolysis at less than 40 ug/ml preincubated for 10 mins before substrate addition measured after 2 hrs by malachite green based colorimetric analysis
Method in brief: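 S. aureus FtsZ expressed in E. coli, 10 μM, with DMSO or compound (0.1–200 μg/mL) in 50 mM Tris HCl pH 7.4, 50 mM KCl, 2 mM Mg acetate, 5 mM CaCl2; duplicate reactions. After 10 min room-temperature pre-equilibration, 250 μM GTP added, 2 h at 37 °C. Pi by malachite green, A620, phosphate standard curve; expressed as percent of vehicle.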

[13] = system: HEK293; assay: Cytotoxicity against human HEK293 cells after 4 days by MTT assay; assay type: cell-based; conditions: HEK293, 96 h; method in brief: as §1
[14] = system: MDCK; assay: Cytotoxicity against dog MDCK cells after 4 days by MTT assay; assay type: cell-based; conditions: Canis lupus familiaris, 96 h; method in brief: as §1
[15] = target: Tubulin beta chain (Sus scrofa) (UniProt P02554); assay: Induction of pig MAP-rich beta-tubulin polymerization at 25 ug/ml measured for 60 mins by microtiter plate based light scattering assay; method in brief: as §3
[16] = target: Tubulin beta chain (Sus scrofa) (UniProt P02554); conditions: 10 ug/ml

Compound | Activity [1] | MIC90 [2] | MIC90 [3] | MIC90 [4] | MIC90 [5] | Activity [6] | Activity [7] | Activity [8] | residual activity [9] | Activity [10] | Kd [11] | Activity [12] | IC50 [13] | IC50 [14] | Activity [15] | inhibition [16]
COc1cc2cc(-c3cccc(-c4ccc(C(C)(C)C)cc4)c3)nc(CN=C(N)N)c2cc1OC | Non-toxic | 16 µg/mL (≈ 34.1 µM) | 4 µg/mL (≈ 8.54 µM) | 4 µg/mL (≈ 8.54 µM) | 8 µg/mL (≈ 17.1 µM) | – | – | – | – | – | – | – | – | – | – | –
COc1cc2cc(-c3cccc(-c4ccc(C(C)(C)C)cc4)c3)[n+](C)c(C)c2cc1OC.[I-] | – | 8 µg/mL | 1 µg/mL | 8 µg/mL | 8 µg/mL | inactive | Dose-dependent effect | Active | 14.9% | Active | 5400 nM | – | – | – | – | –
COc1cc2cc(-c3cccc(C(C)(C)C)c3)nc(C/N=C(/C)N)c2cc1OC | – | 16 µg/mL (≈ 40.9 µM) | 8 µg/mL (≈ 20.4 µM) | 8 µg/mL (≈ 20.4 µM) | 16 µg/mL (≈ 40.9 µM) | – | Dose-dependent effect | Active | 64.8% | – | – | Active | – | – | – | –
COc1cc2cc(-c3cccc(C(C)(C)C)c3)nc(CN=C(N)N)c2cc1OC | Non-toxic | 16 µg/mL (≈ 40.8 µM) | 4 µg/mL (≈ 10.2 µM) | 8 µg/mL (≈ 20.4 µM) | 16 µg/mL (≈ 40.8 µM) | inactive | Dose-dependent effect | Active | 60.4% | – | – | – | – | – | – | –
COc1cc2cc(-c3cccc(-c4ccccc4)c3)nc(CN)c2cc1OC | – | > 64 µg/mL | 8 µg/mL (≈ 21.6 µM) | 16 µg/mL (≈ 43.2 µM) | > 64 µg/mL | – | – | – | – | – | – | – | 3000 nM | 7000 nM | – | –
COc1cc2cc(-c3cccc(-c4ccccc4)c3)nc(N=C(N)N)c2cc1OC | – | 8 µg/mL (≈ 20.1 µM) | 8 µg/mL (≈ 20.1 µM) | 4 µg/mL (≈ 10 µM) | 8 µg/mL (≈ 20.1 µM) | – | – | – | – | – | – | – | 2200 nM | 2200 nM | – | –
COc1cc2cc(-c3cccc(-c4ccc(C(C)(C)C)cc4)c3)nc(C)c2cc1OC | – | > 64 µg/mL | > 64 µg/mL | > 64 µg/mL | > 64 µg/mL | – | – | inactive | – | – | – | – | – | – | – | –
CC(=O)O[C@H]1C(=O)[C@@]2(C)[C@H]([C@H](OC(=O)c3ccccc3)[C@]3(O)C[C@H](OC(=O)[C@H](O)[C@@H](NC(=O)c4ccccc4)c4ccccc4)C(C)=C1C3(C)C)[C@]1(OC(C)=O)CO[C@@H]1C[C@@H]2O | – | – | – | – | – | – | – | – | – | – | – | – | – | – | Active | –
COc1cc2cc(-c3cccc(C(C)(C)C)c3)nc(CCN=C(N)N)c2cc1OC | Non-toxic | 16 µg/mL (≈ 39.4 µM) | 4 µg/mL (≈ 9.84 µM) | 4 µg/mL (≈ 9.84 µM) | 16 µg/mL (≈ 39.4 µM) | – | Dose-dependent effect | Active | 66.5% | Active | – | – | – | – | – | –
COc1cc2cc(-c3cccc(-c4ccccc4)c3)nc(CN=C(N)N)c2cc1OC | Non-toxic | 8 µg/mL (≈ 19.4 µM) | 2 µg/mL (≈ 4.85 µM) | 2 µg/mL (≈ 4.85 µM) | 8 µg/mL (≈ 19.4 µM) | – | – | – | – | – | – | – | – | – | – | –
COc1cc2cc(-c3cccc(-c4ccccc4)c3)nc(CCN=C(N)N)c2cc1OC | Non-toxic | 8 µg/mL (≈ 18.8 µM) | 2 µg/mL (≈ 4.69 µM) | 2 µg/mL (≈ 4.69 µM) | 8 µg/mL (≈ 18.8 µM) | – | Dose-dependent effect | Active | 56% | – | – | Active | – | – | – | –
COc1cc2cc(-c3cccc(-c4ccc(-c5ccccc5)cc4)c3)[n+](C)c(C)c2cc1OC.[I-] | – | 8 µg/mL | 1 µg/mL | 2 µg/mL | 4 µg/mL | – | Dose-dependent effect | Active | 30.2% | – | 2000 nM | – | – | – | – | –
COc1cc2cc(-c3cccc(C(C)(C)C)c3)nc(CCN)c2cc1OC | – | 16 µg/mL (≈ 43.9 µM) | 16 µg/mL (≈ 43.9 µM) | 16 µg/mL (≈ 43.9 µM) | 16 µg/mL (≈ 43.9 µM) | – | Dose-dependent effect | Active | 59.7% | Active | – | – | 2200 nM | 2200 nM | – | –
COC(=O)Nc1nc2cc(C(=O)c3cccs3)ccc2[nH]1 | – | – | – | – | – | – | – | – | – | – | – | – | – | – | – | Active
COc1cc2cnc(-c3cccc(-c4ccccc4)c3)cc2cc1OC | – | > 64 µg/mL | > 64 µg/mL | > 64 µg/mL | > 64 µg/mL | – | – | – | – | – | – | – | – | – | – | –
COc1ccc2cc3[n+](cc2c1OC)CCc1cc2c(cc1-3)OCO2 [BERBERINE] | – | > 64 µg/mL | > 64 µg/mL | > 64 µg/mL | > 64 µg/mL | – | – | inactive | – | – | – | – | – | – | – | –
COc1cc2cc(-c3cccc(C(C)(C)C)c3)nc(CN)c2cc1OC | Non-toxic | 32 µg/mL (≈ 91.3 µM) | 4 µg/mL (≈ 11.4 µM) | 8 µg/mL (≈ 22.8 µM) | 32 µg/mL (≈ 91.3 µM) | – | – | – | – | – | – | – | – | – | – | –
COc1cc2cc(-c3cccc(C(C)(C)C)c3)nc(C)c2cc1OC | – | > 64 µg/mL | > 64 µg/mL | > 64 µg/mL | > 64 µg/mL | – | – | inactive | – | – | – | – | – | – | – | –
CN[C@H](CC(C)C)C(=O)N[C@H]1C(=O)N[C@@H](CC(N)=O)C(=O)N[C@H]2C(=O)N[C@H]3C(=O)N[C@H](C(=O)N[C@H](C(=O)O)c4cc(O)cc(O)c4-c4cc3ccc4O)[C@H](O)c3ccc(c(Cl)c3)Oc3cc2cc(c3O[C@@H]2O[C@H](CO)[C@@H](O)[C@H](O)[C@H]2O[C@H]2C[C@](C)(N)[C@H](O)[C@H](C)O2)Oc2ccc(cc2Cl)[C@H]1O [VANCOMYCIN] | – | > 64 µg/mL | 1 µg/mL (≈ 0.69 µM) | 2 µg/mL (≈ 1.38 µM) | 1 µg/mL (≈ 0.69 µM) | – | – | inactive | 99.7% | – | – | – | – | – | – | –
